# Experimental data published in PubChem BioAssay.
# Activity calls are given as the source filed them.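 Rule for the calls, unless noted: active = viability at or below 30% in both replicate assays; inconclusive = viability at or below 30% in just one of the two assays; inactive = the rest.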
# Key:
# [1] = reducers of endogenous Her2 protein level, primary screen, SKBR3 breast tumor cells, AlphaScreen, ATP viability (AID 461;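 active = Her2 level under about 52% in both replicate screens, with viability over 70% of control, limit read from the data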;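 for Her2 level: lower value means less Her2 protein in the cells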;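 for viability: percent of carrier control wells set as 100% viability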); conditions: 18-24 h, measured here: SKBR3 viability, ATP luminescence, at 10 µM
# [2] = target: Receptor tyrosine-protein kinase erbB-2 (Homo sapiens) (UniProt P04626); assay: as above; conditions: 18-24 h, at 10 µM, stronger effect = lower value
# [3] = SK-BR-3 cell growth inhibitors, pilot screen, 24 h, human (AID 572;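 active = viability at or below 10% of carrier control in both of two separate runs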;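 note: compound exposure lasted between 18 and 24 h rather than exactly 24 h; 100% = carrier-treated control wells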); conditions: SK-BR-3 viability, CellTiter-Glo luminescence, at 10 µM, stronger effect = lower value
# [4] = HUVEC growth inhibition – cell-based, human, primary screen (AID 575); conditions: HUVEC proliferation, CellTiter-Glo luminescence, 72 h; at 10 µM; stronger effect = lower value;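 note: 100% = median of untreated cell wells with 0.1% DMSO on each plate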
# Summary of the method: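 Test system – primary HUVEC, no more than 12 passages · Dosing – one dose, 10 µM final, 0.1% DMSO · Times – 72 h treatment at 37 °C · Measured by – ATP-based CellTiter-Glo luminescent read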
# [5] = growth inhibitors of H69AR lung tumor, primary screen, human, duplicate replicates (AID 580;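 active = viability at or under a set limit in both replicates, limit being median viability minus 3 SD, cut at about 48% in these data, passing the limit was not always enough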;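 note: 100% = mean luminescence of untreated wells and 0% = no signal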); conditions: H69AR lung tumor cells viability, ATP luminescence, 72 h; at 10 µM; stronger effect = lower value
# [6] = reversal of MRP1-mediated doxorubicin resistance, pilot screen, H69AR cells, doxorubicin co-treatment (AID 601;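 active = viability loss from added drug above about 55%, and viability with drug at most 40%, in both replicates, limit read from the data, passing the limit was not always enough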); conditions: CellTiter-Glo, 72 h, at 10 µM; for differential viability (reversal): stronger effect = higher value
# [7] = 384-well plate pilot, post-Golgi transport modulator project, inhibition of yeast transport mutant growth (AID 636; in the data active = inhibition above about 31%); conditions: absorbance 615 nm, about 18 h, stronger effect = higher value
# [8] = growth suppression of yeast trafficking mutant, preliminary HTS, modulators of trafficking downstream of Golgi apparatus project, 1536-format plate, OD 615 nm (AID 637; in the data active = inhibition above about 30%); conditions: yeast transport mutant growth, absorbance 615 nm, 18 h; stronger effect = higher value
# [9] = H69AR cells + 2 uM doxorubicin, measured here: viability with 2 uM doxorubicin, stronger effect = lower value
# [10] = H69AR cells, compound alone cytotoxicity
# Sequence of Receptor tyrosine-protein kinase erbB-2 (Homo sapiens) (P04626 whole entry, looked up): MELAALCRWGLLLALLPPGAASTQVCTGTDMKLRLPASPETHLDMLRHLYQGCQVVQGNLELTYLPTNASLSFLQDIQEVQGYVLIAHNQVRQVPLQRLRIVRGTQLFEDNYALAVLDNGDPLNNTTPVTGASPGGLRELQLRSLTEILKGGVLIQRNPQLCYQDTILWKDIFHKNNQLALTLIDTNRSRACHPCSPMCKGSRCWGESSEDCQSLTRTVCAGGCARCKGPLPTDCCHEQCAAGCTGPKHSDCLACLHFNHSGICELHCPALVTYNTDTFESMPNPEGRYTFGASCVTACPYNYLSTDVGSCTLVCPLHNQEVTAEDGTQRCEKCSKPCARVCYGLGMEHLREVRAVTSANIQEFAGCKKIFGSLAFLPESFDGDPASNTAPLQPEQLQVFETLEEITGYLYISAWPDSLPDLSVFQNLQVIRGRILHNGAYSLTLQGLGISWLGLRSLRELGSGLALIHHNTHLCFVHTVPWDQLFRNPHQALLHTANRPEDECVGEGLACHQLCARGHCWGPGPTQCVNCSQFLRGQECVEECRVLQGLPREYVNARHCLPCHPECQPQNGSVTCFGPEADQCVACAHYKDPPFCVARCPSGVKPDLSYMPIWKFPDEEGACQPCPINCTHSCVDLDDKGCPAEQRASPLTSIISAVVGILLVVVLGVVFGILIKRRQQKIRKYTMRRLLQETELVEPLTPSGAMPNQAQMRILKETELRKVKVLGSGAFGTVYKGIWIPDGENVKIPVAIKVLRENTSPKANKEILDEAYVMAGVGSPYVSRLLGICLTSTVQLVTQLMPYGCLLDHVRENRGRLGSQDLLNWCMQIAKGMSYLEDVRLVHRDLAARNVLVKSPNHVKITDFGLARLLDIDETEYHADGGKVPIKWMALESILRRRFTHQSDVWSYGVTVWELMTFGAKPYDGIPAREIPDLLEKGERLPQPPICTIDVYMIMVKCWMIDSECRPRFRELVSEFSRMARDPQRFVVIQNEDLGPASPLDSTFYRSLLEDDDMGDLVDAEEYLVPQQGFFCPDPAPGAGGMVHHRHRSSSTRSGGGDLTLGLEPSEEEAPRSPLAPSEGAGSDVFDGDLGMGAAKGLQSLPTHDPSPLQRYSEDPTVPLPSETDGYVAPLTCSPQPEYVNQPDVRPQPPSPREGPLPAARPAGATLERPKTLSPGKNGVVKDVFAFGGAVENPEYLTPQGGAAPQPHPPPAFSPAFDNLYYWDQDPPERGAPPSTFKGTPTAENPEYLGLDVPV
Compound,viability [1] [%],Her2 level [2],viability [3],viability [4],viability [5],differential viability (reversal) ([6]; H69AR cells + 2 uM doxorubicin),"viability [6, 9] [%]","viability [6, 10] [%]",inhibition [7],inhibition [8]
O=C(O)C1CCCN1c1ncnc2c1oc1ccccc12 (stereo not given),101,92% (inactive),101% (inactive),81% (inactive),92.3% (inactive),-7.12% (inactive),99.4,92.3,-0.4% (inactive),-7.1% (inactive)
CCC12CN3CC(CC)(CN(C1)C3c1ccc(OC(C)C)cc1)C2=O (stereo not given),94,92% (inactive),94% (inactive),110% (inactive),105% (inactive),10.7% (inactive),94.6,105,-3.78% (inactive),-0.95% (inactive)
O=C1NCC(COCc2ccccc2)O1 (stereo not given),110,96% (inactive),110% (inactive),103% (inactive),108% (inactive),18.5% (inactive),89.4,108,-5.6% (inactive),0% (inactive)
COc1ccccc1-c1nc(SCc2ccccn2)n[nH]1,104,78.5% (inactive),104% (inactive),98.3% (inactive),97.2% (inactive),5.32% (inactive),91.9,97.2,-1.89% (inactive),-2.06% (inactive)
CC(=O)Nc1ccc(-c2cc3ccccc3o2)cc1,103,89% (inactive),103% (inactive),82.4% (inactive),95.9% (inactive),12% (inactive),83.9,95.9,-6.44% (inactive),-5.08% (inactive)
O=C(Nc1cccc(F)c1)N1CC=C(n2c(=O)[nH]c3ccccc32)CC1,111,86.5% (inactive),111% (inactive),93.4% (inactive),81.9% (inactive),5.16% (inactive),76.7,81.9,-4.21% (inactive),0.91% (inactive)
CCOc1ccc(C(CC(=O)O)NC(=O)c2ccco2)cc1OC (stereo not given),102,102% (inactive),102% (inactive),104% (inactive),94.2% (inactive),1.89% (inactive),92.3,94.2,-6.76% (inactive),-1.33% (inactive)
CC(C)n1c(=NC(=O)c2ccco2)c(C#N)cc2c(=O)n3ccccc3cc21,100,106% (inactive),100% (inactive),84.1% (inactive),6.44% (active),4.01% (inactive),2.43,6.44,3.16% (inactive),-6.61% (inactive)
COc1ccccc1NC(=O)CSc1nnc(-c2ccncc2)o1,108,96% (inactive),108% (inactive),111% (inactive),93.8% (inactive),2.67% (inactive),91.2,93.8,0.91% (inactive),-4.33% (inactive)
Cc1cc(=O)[nH]c(SCC(=O)NCc2ccco2)n1,95,106% (inactive),95% (inactive),88.6% (inactive),94.6% (inactive),-5.85% (inactive),100,94.6,-5.48% (inactive),-2.38% (inactive)
CC(=O)Nc1ccc(S(=O)(=O)n2cnc(C)c2)cc1,91,93.5% (inactive),91% (inactive),102% (inactive),104% (inactive),3.98% (inactive),99.6,104,-0.53% (inactive),-5% (inactive)
CCOC(=O)c1c(C)n(C)c2ccc(O)c(S(=O)(=O)c3ccccc3)c12,91.5,80.5% (inactive),91.5% (inactive),103% (inactive),87.9% (inactive),-1.07% (inactive),88.9,87.9,-6.4% (inactive),-1.31% (inactive)
C1=Nc2c(NCc3ccccc3)ncnc2Oc2ccccc21,83,84.5% (inactive),83% (inactive),80.6% (inactive),91.7% (inactive),7.99% (inactive),83.7,91.7,2.13% (inactive),0.16% (inactive)
Cc1coc(NC(=O)CSc2nc(-c3ccncc3)cc(C(F)(F)F)c2C#N)n1,106,71% (inactive),106% (inactive),79% (inactive),71.8% (inactive),1.41% (inactive),70.4,71.8,-2.5% (inactive),0.73% (inactive)
